Yeast life ext = extends the lifespan of yeast. S. cerevisiae growth with nicotinamide, OD615; deaD strain in restrictive glucose medium. inhibition of the nicotinamide effect, % at 10 µM. actives 0.68% (n = 130,000). AID 775;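 active means inhibition above a set limit, placed 3 SD over the median of all compounds, cut at about 26% in these data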
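Test system – modified budding yeast, DeaD strain · Compound – single dose 10 µM compound, 0.25% DMSO · Times – culture preincubation 4 h, compound exposure 48 h, both 30 °C · Detection – optical density (absorbance) at 615 nm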
RAM network inh = blocks the yeast RAM network. S. cerevisiae dse1pr::URA3 reporter, 5-FOA growth OD615, 2 d; analog-sensitive cbk1-as2 kinase mutant strain. inhibition, % at 50 µM. actives 1.8% (n = 190,000);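 active means inhibition above a set limit, 3 SD over mean compound inhibition, cut at about 8.4% in these data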;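 further: inhibition rescues growth on 5-FOA so higher OD means more RAM inhibition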
TNAP inh hi DEA = blocks human TNAP under high phosphate acceptor concentration; P05186; purified TNAP, CDP-star luminescence, 1 M DEA; inhibition, % at 20 µM; actives 0.03% (n = 200,000);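 active means over 50% inhibition of tissue-nonspecific alkaline phosphatase at 20 µM in the single-dose screen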
Target sequence (P05186 whole entry, looked up): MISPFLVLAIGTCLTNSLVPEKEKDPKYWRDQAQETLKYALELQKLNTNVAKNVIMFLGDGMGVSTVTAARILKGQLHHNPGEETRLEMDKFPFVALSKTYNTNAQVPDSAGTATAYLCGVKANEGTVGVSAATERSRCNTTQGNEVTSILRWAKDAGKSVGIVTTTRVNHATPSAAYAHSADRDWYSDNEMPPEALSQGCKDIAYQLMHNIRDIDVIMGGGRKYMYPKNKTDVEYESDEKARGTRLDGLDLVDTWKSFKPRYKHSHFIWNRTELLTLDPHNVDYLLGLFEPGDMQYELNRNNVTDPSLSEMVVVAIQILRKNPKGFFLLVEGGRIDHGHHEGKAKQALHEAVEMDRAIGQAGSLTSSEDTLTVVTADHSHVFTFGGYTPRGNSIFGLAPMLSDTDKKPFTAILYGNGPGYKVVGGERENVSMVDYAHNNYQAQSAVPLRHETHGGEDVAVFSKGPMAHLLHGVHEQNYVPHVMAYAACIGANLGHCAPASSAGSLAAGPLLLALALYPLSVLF
Yeast growth inh = yeast BB579 growth reduction in restrictive medium; S. cerevisiae BB579 growth, OD615, 48 h; inhibition, % at 10 µM; actives 0.51% (n = 140,000); AID 804;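 active means inhibition above a set limit, 3 SD over the mean compound inhibition, cut at about 44% in these data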
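Detection: OD615 turbidity measurement; Material: Saccharomyces cerevisiae DeaD strain BB579, replicative lifespan model yeast; Timing: 48 h exposure, 30 °C; Doses: single 10 µM dose; Medium: CSMM-D restrictive synthetic medium containing dextrose (glucose); Controls: amphotericin B at 10 µg/mL as positive control.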
TNAP inh no acc = blocks human TNAP activity with no phosphate acceptor present | purified TNAP, CDP-star luminescence, 30 min | actives 0.26% (n = 200,000) | inhibition, % at 20 µM | P05186;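 active means tissue-nonspecific alkaline phosphatase inhibition above about 50% at 20 µM in the single-dose screen, limit read from the data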
TNAP act hi DEA = activators of human TNAP at high phosphate acceptor concentration; activation factor at 20 µM; purified TNAP, CDP-star luminescence, 1 M DEA, 30 min; stronger effect = higher value; 0 = EDTA background, 1 = DMSO-only activity; 200,000 tested, under 10 active; AID 1136; P05186;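 active means activation factor at least 2 at 20 µM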
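Dosing: 20 µM single point. System: human TNAP. Amount: TNAP 1/800 final. Incubation: 30 min, room temperature. Read-out: TNAP activation factor scaled between EDTA and DMSO control wells. Signal: luminescence from CDP-star hydrolysis. Medium: 1 M DEA, pH 9.8, Mg2+, Zn2+. Control set: EDTA negative control, DMSO positive control.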
Each line names hits and unclear results; the compound was inactive in the other large screens. Compounds with a hit are over-represented: about 2.8% of the library has one in this group of screens.

COc1ccccc1NC(=O)c1cc(S(=O)(=O)N2CCC3(CC2)OCCO3)ccc1F	RAM network inh 9.6
CCOc1nc(C)cc(C)c1S(=O)(=O)c1ccc(Cl)cc1	RAM network inh 8.7 (no result: Yeast life ext, Yeast growth inh)
CCOC(=O)c1cc(-c2ccc(Cl)cc2)nc2onc(C)c12	RAM network inh 9.8
Cc1ccc(/C=C/C(=O)O)cc1S(=O)(=O)NCCCO	none
COCCOC(=O)c1c(C)oc2ccc(OC(=O)c3ccc4c(c3)OCO4)cc12	RAM network inh 10
CCCCSc1nc(C)c(C(C)=O)cc1C#N	RAM network inh 10, Yeast growth inh 50
CCOC(=O)Oc1ccc2oc(C)c(C(=O)OCCOC)c2c1	none
CCCCCCCCCCCCCCCC[n+]1cccc(C(=O)N(CC)CC)c1	Yeast growth inh 100.8
CCOC(=O)/C(=C\c1cn(C)c2ccccc12)[N+](=O)[O-]	Yeast life ext 44
OC(COC(c1ccc(Cl)cc1)c1ccc(Cl)cc1)CN1CCN(c2ccccn2)CC1 (stereo unspecified)	none
COc1ccc(C(=O)NCC(C)(C)SCc2c(C)cc(C)cc2C)cc1	RAM network inh 9.3
CC1CC2(CCCCC2)Nc2c1ccc1ccccc21 (stereo unspecified)	RAM network inh 9.4 (no result: Yeast life ext)
Cc1ccnc(N=Cc2c(O)ccc3oc4c(c23)CCCC4)c1	Yeast life ext 45
CN1CCN(C(=S)Nc2cc([N+](=O)[O-])ccc2Cl)CC1	Yeast life ext 45
CCCN1CCC(=NNc2ccc(C(=O)O)cc2)CC1	none (no result: Yeast life ext, Yeast growth inh)
CCc1ccc(NC(=O)C(C)OC(=O)c2cccc(S(=O)(=O)N3CCc4ccccc4C3)c2)cc1 (stereo unspecified)	none
COC(=O)c1sc2ccccc2c1N	none
CCOC(=O)C1CCCN(c2oc(-c3ccc(OC)cc3)nc2C#N)C1 (stereo unspecified)	RAM network inh 8.8 (no result: Yeast life ext, Yeast growth inh)
CCCn1c(=O)[nH]c(=O)c2c1nc(-c1ccccc1)n2CCN1CCOCC1	Yeast life ext 57
CCc1nc2c(c(=O)c3ccccc3n2C)c(=O)n1C1CCCCCC1	Yeast life ext 28
CC(C)CCn1c(=O)c2ccccc2n2c(CCl)nnc12	none (no result: Yeast life ext, Yeast growth inh)
CC(C)(C)c1ccc(C(=O)CC(=O)c2cc(Cl)ccc2O)cc1	RAM network inh 10
CCn1c(O)c(/C=N/N=C/c2ccccc2)c2ccc(C3=NNC(=O)CC3)cc21	none
Cc1ccc2c(c1)-c1cc(C)nn1C(c1sccc1C)N2 (stereo unspecified)	RAM network inh 10
Brc1ccc(-c2nc(N/N=C/c3cccnc3)c3ccccc3n2)cc1	none
COc1cc(C(c2c(C)[nH][nH]c2=O)c2c(C)[nH][nH]c2=O)ccc1OCc1ccc([N+](=O)[O-])cc1	none
COc1ccccc1N1CC(C(=O)Nc2nnc(SCc3ccccn3)s2)CC1=O (stereo unspecified)	Yeast life ext 30
c1ccc2c(c1)oc1c(N3CCN(Cc4ccc5c(c4)OCO5)CC3)ncnc12	none
Cc1cc2nc(C)n3c4ccccc4nc3n2n1	Yeast growth inh 86
COc1cc(/C=N/NC(N)=O)ccc1OC(=O)c1cccs1	none (no result: Yeast life ext, Yeast growth inh)
CC1CC(C)CN(C(=O)Cn2c(=O)n(CCCCC(=O)NCc3ccco3)c(=O)c3ccccc32)C1 (stereo unspecified)	RAM network inh 11
O=C(CC(=O)c1ccccc1O)c1ccc(F)cc1	Yeast growth inh 53
Cc1ccc(C(=O)N2CCCC2)cc1S(=O)(=O)Nc1ccccc1	none
COCCn1c(N)c(N(Cc2ccccc2)C(=O)c2cc3ccccc3o2)c(=O)[nH]c1=O	none (no result: Yeast life ext, Yeast growth inh)
CCCC[C@@H]1C[C@H]1[C@@H](NC(=O)c1cccs1)c1ccc(Cl)cc1	RAM network inh 9.8
CCOC(=O)c1c(Nc2ccc(Cl)cc2)sc(/C=C2\C=Nc3ccccc32)c1O	RAM network inh 9.3
Cc1nnc(N/N=C/c2cccc(OCc3ccc(Cl)c(Cl)c3)c2)n1N	none
COc1ccc(/C=C2\CCCC(C(=O)C(F)(F)F)=C2O)cc1OC	none (no result: Yeast life ext, Yeast growth inh)
C=CCOc1c(Cl)cc(CNc2ccc(N(C)C)cc2)cc1OC	RAM network inh 8.4
O=c1cc(-c2ccc3c(c2)OCO3)oc2ccccc12	none
CCCCCCn1c(CN2CCN(Cc3ccccc3)CC2)nc2c1c(=O)n(C)c(=O)n2C	Yeast life ext 27
O=C1Cc2cccc3cccc1c23	none
S=C(Nc1ccc(Oc2ccccc2)cc1)NC1CCCCCC1	RAM network inh 11, Yeast growth inh 56
COCCCn1c(SCC(=O)Nc2cccc(C(=O)OC)c2)nnc1-c1ccncc1	none
Cc1c(CNC2CCCC2)c(C(=O)O)c(C)n1Cc1ccccc1	none
CCCC[C@@H]1C[C@H]1[C@@H](NC(=O)c1ccco1)c1ccc(Cl)cc1	none
COc1ccc([N+](=O)[O-])cc1NC(=O)c1ccc(CN(c2ccc(C)c(C)c2)S(C)(=O)=O)cc1	RAM network inh 9.7
CCN(CCO)C(=O)C12CCC(C)(C(=O)C1)C2(C)C (stereo unspecified)	Yeast life ext 68.0
CSc1oc(-c2ccco2)nc1S(=O)(=O)c1ccc(Br)cc1	RAM network inh 8.4
N#Cc1ccc(OCC(=O)Nc2ccccc2NS(=O)(=O)c2cccs2)cc1	none
COc1ccc(-c2noc(CSc3nnc(CCc4ccccc4)n3-c3ccccc3)n2)cc1OC	none
CCOC(=O)c1cc2c(ccn2-c2ccc(F)cc2)n1CC(=O)N(CC)CC	none (no result: Yeast life ext, Yeast growth inh)
O=C(COc1ccccc1-c1ccccc1)N/N=C/c1ccccn1	RAM network inh 11 (no result: Yeast life ext, Yeast growth inh)
Cc1cc(Cl)ccc1C(=O)C1CCCN(C(=O)c2n[nH]c3c2CCCC3)C1 (stereo unspecified)	none (no result: Yeast life ext, Yeast growth inh)
O=C1ON=C(c2ccccc2)/C1=C/c1ccco1	none (no result: Yeast life ext, Yeast growth inh)
Cc1ccc(C)c(NC(=O)c2ccc3ccccc3n2)c1	RAM network inh 10
CC(Nc1nc(N2CCNCC2)nc2ccccc12)c1ccccc1 (stereo unspecified)	none (no result: Yeast life ext, Yeast growth inh)
O=C(NCCCNCc1ccccc1)c1ccncc1	none
O=C(OCC#CCSc1nc2ccccc2s1)c1ccco1	none

Compound activity from PubChem BioAssay.
